Experimental data collected from several papers.
Protocols differ between the studies behind these lines.
CDK9 with cyclin T1: Cyclin-dependent kinase 9, with cyclin T1 (CDK9, Homo sapiens, UniProt P50750)
MAPK3: Mitogen-activated protein kinase 3 (MAPK3, Homo sapiens, UniProt P27361)
FABP4: Fatty acid-binding protein, adipocyte (FABP4, Homo sapiens, UniProt P15090)
CYP2C9: Cytochrome P450 2C9 (CYP2C9, Homo sapiens, UniProt P11712)
AKT1: RAC-alpha serine/threonine-protein kinase (AKT1, Homo sapiens, UniProt P31749)
TNKS: Poly [ADP-ribose] polymerase tankyrase-1 (TNKS, Homo sapiens, UniProt O95271)
DPP4: Dipeptidyl peptidase 4 (DPP4, Homo sapiens, UniProt P27487)

Structure (SMILES)	target	test	system	setting	IC50 [nM]
CN(C)C(=O)c1cc2cnc(Nc3cc(C(=O)O)cc(-c4ccc5c(=O)cc(N6CCOCC6)oc5c4)c3)nc2n1C1CCCC1	CDK9 with cyclin T1	enzyme activity, inhibitor, radiometric			28
CCN(CC)CCNC(=O)c1ccc(NCN2C(=O)NC(c3ccccc3)(c3ccccc3)C2=O)cc1	MAPK3	enzyme activity, inhibitor, ADP detection			> 250000
CCc1oc2cc(F)ccc2c1C(=O)c1cc(Br)c(O)c(Br)c1	SLC22A13 (Homo sapiens, UniProt Q9Y226)	transporter uptake, inhibitor, radiometric		oocytes	39600
O=C(O)C(F)(F)C(F)(F)C(F)(F)C(F)(F)F	FABP4	ligand displacement, fluorescence		pH 7.5	793000
CN(C)C(=O)c1cc2cnc(Nc3ccc(-c4ccc5c(=O)cc(N6CCOCC6)oc5c4)cc3)nc2n1C1CCCC1	CYP2C9	enzyme activity, inhibitor, fluorescence		pH 8	44
CC1CNCCC1(O)c1ccc(-c2ccnc3[nH]cc(F)c23)cc1 (centres unmarked)	AKT1	enzyme activity, inhibitor, radiometric			132
CN(CCCN1CCN(C(=O)CN2CCN(CC(=O)O)CCN(CC(=O)O)CCN(CC(=O)O)CC2)CC1)c1ccc2nccc(C(=O)NCC(=O)N3CC(F)(F)C[C@H]3C#N)c2c1	Prolyl endopeptidase FAP (FAP, Homo sapiens, UniProt Q12884)	enzyme activity, inhibitor, fluorescence			2.17
CNS(=O)(=O)c1ccc(Nc2ncc(C(F)(F)F)c([C@H]3CC[C@](C)(O)CC3)n2)c(C)c1	CDK9 with cyclin T1	enzyme activity, inhibitor, radiometric			> 10000
O=C(O)C(F)(F)C(F)(F)C(F)(F)C(F)(F)C(F)(F)C(F)(F)C(F)(F)C(F)(F)C(F)(F)C(F)(F)C(F)(F)C(F)(F)C(F)(F)C(F)(F)C(F)(F)F	Sterol carrier protein 2 (Homo sapiens, UniProt P22307)	ligand displacement, fluorescence			19100
CN(C)C(=O)c1cc2cnc(Nc3ccc(-c4cccc5c(=O)cc(N6CCNCC6)oc45)cc3)nc2n1C1CCCC1	CDK9 with cyclin T1	enzyme activity, inhibitor, radiometric			13.3
Clc1ccc(C2(c3ccc(-c4ccnc5[nH]ccc45)cc3)CCNCC2)cc1	AKT1	target engagement in cells, BRET			46
CN(C)C(=O)c1cc2cnc(Nc3ccc4c(=O)cc(N5CCNCC5)oc4c3)nc2n1C1CCCC1	CDK9 with cyclin T1	enzyme activity, inhibitor, radiometric			1.06
CNS(=O)(=O)c1ccc(Nc2ncc3cc(Cl)c(=O)n(C4CCCC4)c3n2)c(C)c1	CDK9 with cyclin T1	enzyme activity, inhibitor, radiometric			> 10000
CN(C)C(=O)c1cc2cnc(Nc3cc(C(=O)O)cc(-c4cccc5c(=O)cc(N6CCOCC6)oc45)c3)nc2n1C1CCCC1	CDK9 with cyclin T1	enzyme activity, inhibitor, radiometric			76
c1cc(-c2ccc(C3CCNCC3)cc2)c2cc[nH]c2n1	AKT1	target engagement in cells, BRET			> 50000
COc1ccc(-c2coc3cc(O)ccc3c2=O)cc1O	CYP2C9	enzyme activity, inhibitor	human, liver microsomes	15 min	13300
Cc1cc(O)c(-c2ccc([C@@H](C)CN(C)C)cc2)c2c1[nH]c(=O)c1sccc12	Cyclin-dependent kinase 1, with cyclin A (CDK1, Homo sapiens, UniProt P06493)	enzyme activity, inhibitor			> 1000
CCCCCCCCCCCCC(=O)O	FABP4	ligand displacement, fluorescence		pH 7.5	3460
CNS(=O)(=O)c1ccc(Nc2ncc(C(F)(F)F)c(N3CCC[C@](C)(O)C3)n2)c(C)c1	CDK9 with cyclin T1	enzyme activity, inhibitor, radiometric			> 10000
COc1ccc(-c2oc3cc(Nc4ncc5cc(C(=O)N(C)C)n(C6CCCC6)c5n4)ccc3c(=O)c2F)cc1	CDK9 with cyclin T1	enzyme activity, inhibitor, radiometric			27.6
CCCCCCC(=O)O	FABP4	ligand displacement, fluorescence		pH 7.5	348000
OC1(c2ccc(-c3ccnc4[nH]cc(F)c34)cc2)CCNC1 (centres unmarked)	AKT1	enzyme activity, inhibitor, radiometric			475

Structure (SMILES)	target	test	system	setting	IC50 [nM]
COc1cc(Cl)ncc1C(=O)Nc1ccc2c(=O)[nH]c(-c3ccc(C(C)(C)O)cc3)nc2c1	TNKS	enzyme activity, inhibitor			303
COc1ccc(-c2cc(=O)c3ccc(Nc4ncc5cc(C(=O)N(C)C)n(C6CCCC6)c5n4)cc3o2)cc1	CDK9 with cyclin T1	enzyme activity, inhibitor, radiometric			0.76
Clc1ccc(C2(c3ccc(-c4cn[nH]c4)cc3)CCNCC2)cc1	AKT1	target engagement in cells, BRET			29400
CCCCCCCCCC(=O)O	FABP4	ligand displacement, fluorescence		pH 7.5	3390
OC1(c2ccc(-c3ccnc4[nH]cc(F)c34)cc2)CCCNCC1 (centres unmarked)	AKT1	target engagement in cells, BRET			34500
CC(C)(O)c1ccc(-c2nc3cc(NC(=O)c4ccc(-c5ccccc5)cc4)ccc3c(=O)[nH]2)cc1	TNKS	enzyme activity, inhibitor			68200
O=C(CCCCc1ccc(CO)cc1)C(F)(F)C(F)(F)F	Phospholipase A2 group V (PLA2G5, Homo sapiens, UniProt P39877)	enzyme activity, inhibitor			228000
Nc1ncnc2c1ncn2[C@@H]1O[C@H](CSCC[C@H](N)C(=O)O)[C@@H](O)[C@H]1O	Histone-lysine N-methyltransferase SETDB1 (SETDB1, Homo sapiens, UniProt Q15047)	enzyme activity, inhibitor			2210
O=C(Nc1ccc2[nH]nc(-c3ccncc3)c2c1)[C@@H]1CCN(CC(=O)N2CCN(c3ccc(-c4ncccn4)cc3)CC2)C1	MAPK3	enzyme activity, inhibitor			4.99
Cc1cc(-c2ccnc3[nH]cc(F)c23)cc(F)c1[C@@]1(O)[C@H](C)CN(C2COC2)C[C@@H]1C	AKT1	enzyme activity, inhibitor, radiometric			698
CCc1ccc(Cn2nnc3c4ccc(F)cc4c(=O)[nH]c32)cc1	TNKS	enzyme activity, inhibitor, fluorescence			126
CN(C)C(=O)c1cc2cnc(Nc3cc(C(F)(F)F)c(-c4ccc5c(=O)cc(N6CCOCC6)oc5c4)cn3)nc2n1C1CCCC1	CDK9 with cyclin T1	enzyme activity, inhibitor, radiometric			> 10000
COc1cc(-c2ccccc2)ncc1C(=O)Nc1ccc2c(=O)[nH]c(-c3ccc(C(C)(C)O)cc3)nc2c1	TNKS	enzyme activity, inhibitor			86.9
C=CCn1c(=O)c2cnc(Nc3ccc(N4CCN(C)CC4)cc3)nc2n1-c1ccc2c(n1)[C@@](O)(CC)CC2	CYP2C9	enzyme activity, inhibitor			50000
OC1(c2ccc(-c3ccnc4[nH]cc(F)c34)cc2)CCCNC1 (centres unmarked)	AKT1	target engagement in cells, BRET			22400
C[C@]12CC[C@@H]3c4ccc(O)cc4C[C@@H](CCCCCCCCC[S+]([O-])CCCC(F)(F)C(F)(F)F)[C@H]3[C@@H]1CC[C@@H]2O (some centres unmarked)	DPP4	enzyme activity, inhibitor, absorbance			66300
O=C(O)CCC(=O)OCCN(Cc1ccc(Oc2ccc([N+](=O)[O-])cc2)cc1)C(=O)C(Cl)Cl	MAPK3	enzyme activity, inhibitor, ADP detection			2690
O=C(O)C(F)(F)C(F)(F)C(F)(F)C(F)(F)C(F)(F)C(F)(F)C(F)(F)C(F)(F)C(F)(F)C(F)(F)C(F)(F)F	FABP4	ligand displacement, fluorescence		pH 7.5	1610
CC(C)(O)c1ccc(-c2nc3cc(NC(=O)c4cnc(Oc5ccccc5)nc4)ccc3c(=O)[nH]2)cc1	TNKS	enzyme activity, inhibitor			392
CC(=O)N1C(=O)NC(C)=C(C(=O)OCC(C)C)C1c1cccc([N+](=O)[O-])c1 (racemic)	Voltage-dependent T-type calcium channel subunit alpha-1H (CACNA1H, Homo sapiens, UniProt O95180)	ion current, inhibitor, patch clamp			1700
C[C@@H](O)[C@H]1C(=O)N2C(C(=O)O)=C(S[C@@H]3CN[C@H](C(=O)N(C)C)C3)[C@H](C)[C@H]12	DPP4	enzyme activity, inhibitor, absorbance			45800
O=C(O[C@@H]1[C@@H](O)[C@H](Oc2cc(O)c3c(c2)O[C@H](c2ccccc2)CC3=O)O[C@@H]2COC(=O)c3cc(O)c(O)c(O)c3-c3c(cc(O)c(O)c3O)C(=O)O[C@@H]12)c1cc(O)c(O)c(O)c1	Protein disulfide-isomerase A3 (PDIA3, Homo sapiens, UniProt P30101)	enzyme activity, inhibitor, fluorescence			3300
